# Screening results from PubChem BioAssay.
# HKDC1 act: HKDC1 hexokinase activators, primary screen, biochemical, fluorescence, uHTS; Q2TB90; recombinant HKDC1, G6PDH/diaphorase resazurin fluorescence; stronger effect = lower value; activity change, negative = activation, % at 20 µM; 340,000 compounds, 0.056% hits; AID 493187, 2011;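 active = activation of 40% or more at 20 µM, a change of -40% or lower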
#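 Material – in-house human HKDC1 enzyme, G6PDH and diaphorase coupling enzymes · Input – HKDC1 at 5 µg/mL final · Buffer or medium – pH 8.0 Tris with MgCl2 · Dosing – single compound dose of 20 µM, 1% DMSO final · Incubation – 90 min, room temperature · Technique – resorufin fluorescence from 100 µM resazurin, NADP 1 mM, Ex 525/Em 613 nm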
# * hit, by the source's call. These entries were drawn from the full list.
SMILES,HKDC1 act
CC[C@H](C)/C=C(C)/C=C/C1=CC2=C(Cl)C(=O)[C@](C)(OC(C)=O)C(=O)C2=CO1,59
CC(=NNC(=S)N1CC2CCC(CC2)C1)c1nccs1,-43*
Cc1cc(O)c2c(c1)C(=O)C13C(=C2O)C(=O)[C@H]2[C@@H](O)[C@@H]1[C@H]1[C@H](O)[C@@H]3C(=O)C3=C(O)c4c(O)cc(C)cc4C(=O)C312 (some centres undefined),67
CCN(CC)CCCNC(=O)c1c(O)c2ccccc2n(Cc2ccccc2)c1=O,83
O=C1NC(=S)NC(=O)C1=Cc1ccc2c(c1)CCN2CCCCl,59
